The record followed here is ChEMBL document CHEMBL1153099, “2,4-Diaryl-4,6,7,8-tetrahydroquinazolin-5(1H)-one derivatives as anti-HBV agents targeting at capsid assembly” (Bioorg Med Chem Lett, 2010).

For one data set, the system named is Hepatitis B virus. Nature of the data set: Antiviral activity against HBV infected in human HepG2.2.15 cells assessed as inhibition of viral DNA replication. In kind it is functional, organism-based, HepG2 2.2.15. The method, boiled down:
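HepG2.2.15 cells, which secrete virus-like particles. Reference anti-HBV agents were run as positive controls. IC50 is the mean of three experiments. A compound with no activity at its maximum nontoxic concentration was scored as not active.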

Data set [1] can be described thus: Cytotoxicity against human HepG2(2.2.15) cells. In kind it is cell-based. The method, boiled down:
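Viability of HepG2.2.15 cells was read after 48 h of compound exposure. Cytotoxic IC50 is the mean of three experiments.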

The nature of data set [2]: Therapeutic index, ratio of IC50 for human HepG2(2.2.15) cells to IC50 for HBV. The conditions noted are these: read-out: Ratio IC50. It counts as cell-based.
Setting [3] is: Hepatitis B virus, HepG2 2.2.15, read-out: IC50.

As to `O=C1CCCC2=C1C(c1ccc(F)cc1Cl)N=C(c1ccco1)N2` (centres undefined), the IC50 entry was “Not Active” in the data set with Hepatitis B virus (hepg2 2.2.15) and 717 µM in data set [1].

As for `CC1(C)CC(=O)C2=C(C1)NC(c1cccnc1)=NC2c1ccc(F)cc1Cl` (centres undefined), the IC50 was determined as 0.44 µM in the data set with Hepatitis B virus (setting [3]) and 624 µM in data set [1]. Also, the selectivity ratio in data set [2] worked out at 1420.

Turning to `CC1(C)CC(=O)C2=C(C1)NC(c1cccnc1)=NC2c1ccccc1Cl` (centres undefined), the IC50 amounted to 26.2 µM in the data set with Hepatitis B virus (setting [3]) and 67.3 µM in data set [1]. The selectivity ratio in data set [2] is 2.56.

Consider `O=C1CCCC2=C1C(c1ccccc1)N=C(c1ccccn1)N2` (centres undefined), for which the IC50 in the data set on Hepatitis B virus (setting [3]) turned out to be 6.6 µM; in data set [1], 571 µM. Besides, the selectivity ratio in data set [2] was found to be 86.6.

On to `O=C1CCCC2=C1C(c1ccccc1)N=C(c1cccnc1)N2` (centres undefined), for which the results for the IC50 entry (in the data set on Hepatitis B virus (hepg2 2.2.15); in data set [1]) were “Not Active” and 369 µM, respectively.

On to `O=C1CCCC2=C1C(c1ccc(F)cc1Cl)N=C(c1nccs1)N2` (centres undefined), for which the values for the IC50 (with Hepatitis B virus (setting [3]); in data set [1]) were 8.75 µM and 47.7 µM, respectively. The selectivity ratio in data set [2] was 5.73.

Regarding `O=C1CCCC2=C1C(c1ccc(F)cc1Cl)N=C(c1cnccn1)N2` (centres undefined), the IC50 is 2.3 µM in the data set with Hepatitis B virus (setting [3]) and 777 µM in data set [1]. In data set [2], the selectivity ratio stood at 338.

Turning to `CC1(C)CC(=O)C2=C(C1)NC(c1c(F)cc(F)cc1F)=NC2c1ccc(F)cc1Cl` (centres undefined), the IC50 result in the data set on Hepatitis B virus (hepg2 2.2.15) was “Not Active”; in data set [1], 5.6 µM.

Turning to `O=C1CCCC2=C1C(c1ccc(F)cc1)N=C(c1ccccn1)N2` (centres undefined), the results for the IC50 result (in the data set with Hepatitis B virus (hepg2 2.2.15); in data set [1]) were “Not Active” and 516 µM, respectively.

With `O=C1CCCC2=C1C(c1ccc(F)cc1Cl)N=C(c1cccnc1)N2` (centres undefined), the figures for the IC50 (in the data set on Hepatitis B virus (setting [3]); in data set [1]) were 25.1 µM and 82.8 µM, respectively.

For the compound `CC1(C)CC(=O)C2=C(C1)NC(c1ccncc1)=NC2c1ccc(F)cc1Cl` (centres undefined), the IC50 in the data set with Hepatitis B virus (setting [3]) came out at 4.92 µM; in data set [1], 135 µM. In addition, the selectivity ratio in data set [2] was 27.3.

On to `O=C1CCCC2=C1C(c1ccc(F)cc1Cl)N=C(c1ncccc1F)N2` (centres undefined), for which the IC50 in the data set with Hepatitis B virus (setting [3]) came out at 1.1 µM; in data set [1] it was 1370 µM. Further, the selectivity ratio in data set [2] stood at 1240.

`O=C1CCCC2=C1C(c1ccc(F)cc1Cl)N=C(c1c(F)cc(F)cc1F)N2` (centres undefined): the results for the 50% inhibitory concentration (IC50) result (in the data set with Hepatitis B virus (hepg2 2.2.15); in data set [1]) were “Not Active” and 123 µM, respectively.

Take `CC1(C)CC(=O)C2=C(C1)NC(c1cccnc1)=NC2c1ccc(F)cc1` (centres undefined): the values for the IC50 (in the data set with Hepatitis B virus (setting [3]); in data set [1]) were 25.3 µM and 145 µM, respectively. Also, the selectivity ratio in data set [2] came out at 5.73.

Regarding `O=C1CCCC2=C1C(c1ccccc1Cl)N=C(c1cnccn1)N2` (centres undefined), the IC50 result in the data set on Hepatitis B virus (hepg2 2.2.15) was “Not Active”; in data set [1] it was 1470 µM.

As to `CC1(C)CC(=O)C2=C(C1)NC(c1ncc(F)cc1F)=NC2c1ccc(F)cc1Cl` (centres undefined), the values for the IC50 (with Hepatitis B virus (setting [3]); in data set [1]) were 1.05 µM and 41.2 µM, respectively. The selectivity ratio in data set [2] was found to be 39.2.

As to `CC1(C)CC(=O)C2=C(C1)NC(c1nccs1)=NC2c1ccc(F)cc1Cl` (centres undefined), the values for the IC50 (with Hepatitis B virus (setting [3]); in data set [1]) were 3.12 µM and 57 µM, respectively. Also, in data set [2], the selectivity ratio turned out to be 19.2.

Regarding `CC1(C)CC(=O)C2=C(C1)NC(c1cnccn1)=NC2c1ccccc1Cl` (centres undefined), the IC50 entry with Hepatitis B virus (hepg2 2.2.15) was “Not Active”; in data set [1], 623 µM.

Take `COC(=O)C1=C(C)NC(c2ncc(F)cc2F)=N[C@H]1c1ccc(F)cc1Cl`: the IC50 in the data set with Hepatitis B virus (setting [3]) is 0.78 µM; in data set [1], 567 µM.

`CC1(C)CC(=O)C2=C(C1)NC(c1cnccn1)=NC2c1ccc(F)cc1Cl` (centres undefined): the IC50 was determined as 14.2 µM with Hepatitis B virus (setting [3]) and 773 µM in data set [1]. The selectivity ratio in data set [2] turned out to be 54.5.

`CC1(C)CC(=O)C2=C(C1)NC(c1ncccc1F)=NC2c1ccc(F)cc1Cl` (centres undefined): the IC50 result in the data set on Hepatitis B virus (hepg2 2.2.15) was “Not Active”; in data set [1] it was 371 µM.

As to `O=C1CCCC2=C1C(c1ccccc1Cl)N=C(c1cccnc1)N2` (centres undefined), the IC50 entry in the data set on Hepatitis B virus (hepg2 2.2.15) was “Not Active”; in data set [1], 1120 µM.

On to `O=C1CCCC2=C1C(c1ccc(F)cc1Cl)N=C(c1ccncc1)N2` (centres undefined), for which the IC50 was 16.5 µM in the data set on Hepatitis B virus (setting [3]) and 142 µM in data set [1]. Also, in data set [2], the selectivity ratio came out at 8.6.

`CC1(C)CC(=O)C2=C(C1)NC(c1cccnc1)=NC2c1ccccc1` (centres undefined): the results for the IC50 (with Hepatitis B virus (setting [3]); in data set [1]) were 22.4 µM and 173 µM, respectively. Besides, in data set [2], the selectivity ratio is 7.74.

Turning to `O=C1CCCC2=C1C(c1ccccc1Cl)N=C(c1ccccn1)N2` (centres undefined), the IC50 result in the data set with Hepatitis B virus (hepg2 2.2.15) is “Not Active”; in data set [1], 589 µM.

Take `O=C1CCCC2=C1C(c1ccc(F)cc1Cl)N=C(c1ccccn1)N2` (centres undefined): the IC50 in the data set with Hepatitis B virus (setting [3]) was 4.3 µM; in data set [1], 620 µM. The selectivity ratio in data set [2] was found to be 144.

As to `O=C1CCCC2=C1C(c1ccc(F)cc1)N=C(c1cccnc1)N2` (centres undefined), the 50% inhibitory concentration (IC50) result in the data set on Hepatitis B virus (hepg2 2.2.15) is “Not Active”; in data set [1], 280 µM.

For `Nc1ccn([C@@H]2CS[C@H](CO)O2)c(=O)n1` [LAMIVUDINE], the IC50 with Hepatitis B virus (setting [3]) was 0.22 µM.
